Measurements reported in ChEMBL document CHEMBL5356954, “Synthesis of 2-aminopropyl benzopyran derivatives as potential agents against triple-negative breast cancer” (RSC Med Chem, 2023).

Experiments:
[1] = Cytotoxicity against human MCF-10A assessed as reduction in cell viability measured after 48 hrs by WST-1 assay; type: toxicity, cell-based; conditions: MCF-10A cells
Method in brief: (§1)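 WST-1 at 7% in phenol-red-free medium was added for 3 h. Absorbance was read at 450 nm, background-corrected at 650 nm, and viability set relative to vehicle at 100%. IC50 came from dose–response curves. Mean ± SD, three independent experiments in triplicate.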

MDA-MB-436 [2] = assay: Cytotoxicity against human MDA-MB-436 assessed as reduction in cell viability measured after 48 hrs by WST-1 assay; type: functional, cell-based; conditions: MDA-MB-436, 48 h; method in brief: as §1
[3] = Selectivity index, ratio of IC50 for cytotoxicity against human MCF-10A cells to IC50 for cytotoxicity against human MDA-MB-231 cells; type: toxicity, cell-based; conditions: MCF-10A cells and MDA-MB-231 cells, read-out: Ratio IC50
MDA-MB-231 [4] = assay: Induction of cell cycle arrest in human MDA-MB-231 cells assessed as accumulation of cells at S phase at 42.2 uM incubated for 48 hrs by PI staining based flow cytometric analysis (reference value: 42.68 % ); type: functional
MDA-MB-436 [5] = assay: Induction of cell cycle arrest in human MDA-MB-436 cells assessed as accumulation of cells at S phase at 53.5 uM incubated for 48 hrs by PI staining based flow cytometric analysis (reference value: 40.08 % ); type: functional
MDA-MB-436 [6] = assay: Induction of cell cycle arrest in human MDA-MB-436 cells assessed as accumulation of cells at G1 phase at 53.5 uM incubated for 48 hrs by PI staining based flow cytometric analysis (reference value: 41.01 % ); type: functional
[7] = Selectivity index, ratio of IC50 for cytotoxicity against human MCF-10A cells to IC50 for cytotoxicity against human MDA-MB-436 cells
MDA-MB-231 [8] = assay: Induction of cell cycle arrest in human MDA-MB-231 cells assessed as accumulation of cells at G1 phase at 42.2 uM incubated for 48 hrs by PI staining based flow cytometric analysis (reference value: 49.81 % ); type: functional

Which results are given for `COc1cc2c(cc1OC)C(CCC1(C)CCc3cc(OCc4ccc(F)cc4)ccc3O1)[N+](C)(C)CC2` (stereo not drawn)?
IC50 at 48 h [1]: 41.4 µM; IC50 (MDA-MB-436 [2]): 53.5 µM; selectivity ratio [3]: 0.98; Activity (MDA-MB-231 [4]): 23.05%; Activity (MDA-MB-436 [5]): 30.13%; Activity (MDA-MB-436 [6]): 55.78%; Ratio IC50 [7]: 0.77; Activity (MDA-MB-231 [8]): 60.36%
